An excerpt weighted towards active compounds, which were near 2% of everything screened.
STAT3 activator – IL-6 driven STAT3 reporter potentiators, primary screen, U3A cells, luciferase, luminescence, MLSCN library; IL-6 STAT3-luciferase reporter; 100% = signal with IL-6 EC80 alone; activation (% of control), % at 5.6 µM; hit rate 0.91% among 190,000;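 active means activation above the screen-wide mean of compound activation plus 3 SD, cut at about 130% in these data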;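 further: 0% = background luminescence of wells with medium and substrate only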
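system = STAT3-luciferase reporter U3A cells | reagent = IL-6 stimulus at 33 ng/mL final | timing = 1 h compound pre-exposure, 6 h IL-6 stimulation, 37 °C | measured by = luminescence | evaluation = % activation versus median of IL-6-stimulated wells | control set = IL-6-only wells as 100% reference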
STAT1 blocker – STAT1 signaling inhibitors, primary screen, cell-based, HTS, luciferase reporter; NIH 3T3 STAT1-luciferase reporter, IFN-gamma, luminescence; inhibition, % at 5.5 µM; hit rate 0.35% among 200,000;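 active means inhibition above a set limit, the mean inhibition across all tested compounds plus 3 SD, cut at about 34% in these data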;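 further: 0% = IFN-gamma with DMSO and 100% = IFN-gamma with 300 µM nifuroxazide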
HSP90 refold inh – HSP90 inhibitors, primary screen, cell lysate, luminescence; Heat shock protein HSP 90 (rabbit reticulocyte lysate; luciferase refolding); Rabbit reticulocyte lysate, luciferase refolding luminescence, 3 h; inhibition, % at 5.6 µM; hit rate 0.91% among 290,000; AID 1789, 2009;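 active means inhibition above the screen-wide mean plus 3 SD, computed separately per campaign, cut at about 16% in these data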;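 further: 0% = DMSO wells and 100% = 60 µM geldanamycin wells; inhibitors lower the luminescence because luciferase stays unfolded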
STAT3 blocker – IL-6 driven STAT3 reporter inhibitors, primary screen, U3A cells, luciferase, luminescence, MLSCN library; IL-6 STAT3-luciferase reporter; host cell line lacks STAT1; inhibition, % at 5.5 µM; hit rate 0.89% among 190,000; AID 862, 2007;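 active means inhibition above the mean inhibition across all screened compounds plus 3 SD, cut at about 44% in these data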;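 further: 0% = DMSO only wells and 100% = 100 µM nifuroxazide control wells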
HSP90 inh confirm – HSP90 inhibitors, confirmation, cell lysate, luminescence; shares compounds with HSP90 refold inh; rabbit reticulocyte lysate, luciferase refolding luminescence, 3 h; inhibition, % at 5.9 µM; hit rate 64% among 2,300; AID 1846, 2009; in the data active means inhibition above about 18%;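 further: 0% = vehicle wells and 100% = reference inhibitor wells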
FLuc counter – firefly luciferase inhibitors, HSP90 counter-screen, confirmation, artefact control for HSP90 inhibitor project, biochemical, luminescence, triplicate | shares compounds with HSP90 refold inh | purified native firefly luciferase | inhibition, % at 5.9 µM | hit rate 48% among 2,300;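 active means inhibition above the mean inhibition of all tested sample wells plus 3 SD, cut at about 10% in these data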;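 further: 0% = DMSO with luciferase and 100% = wells lacking luciferase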
Target sequence (P08659 whole entry, looked up): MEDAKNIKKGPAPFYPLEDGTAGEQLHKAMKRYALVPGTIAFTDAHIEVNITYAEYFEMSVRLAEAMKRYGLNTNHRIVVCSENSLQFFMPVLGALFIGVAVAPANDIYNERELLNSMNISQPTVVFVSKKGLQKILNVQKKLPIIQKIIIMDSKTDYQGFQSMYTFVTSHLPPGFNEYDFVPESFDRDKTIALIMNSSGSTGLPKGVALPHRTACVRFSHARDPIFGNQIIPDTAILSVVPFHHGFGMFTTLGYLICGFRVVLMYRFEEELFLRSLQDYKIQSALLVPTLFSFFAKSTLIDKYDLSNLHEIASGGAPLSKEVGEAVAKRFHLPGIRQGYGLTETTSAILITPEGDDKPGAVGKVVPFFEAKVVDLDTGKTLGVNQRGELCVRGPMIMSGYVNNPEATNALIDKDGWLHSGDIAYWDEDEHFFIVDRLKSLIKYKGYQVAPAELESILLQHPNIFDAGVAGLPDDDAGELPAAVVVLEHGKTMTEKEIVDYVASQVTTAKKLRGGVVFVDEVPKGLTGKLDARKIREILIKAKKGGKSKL
Active calls of the source: *; · = no result given.

SMILES	STAT3 activator	STAT1 blocker	HSP90 refold inh	STAT3 blocker	HSP90 inh confirm	FLuc counter
CCOC(=O)C1CCCN(C2=NC(=O)/C(=C/c3ccc(N(C)C)cc3)S2)C1 (configuration not stated)	·	·	-1	·	·	·
NC(=O)c1c(NC(=O)Cc2ccccc2)sc2c1CCN(Cc1ccccc1)C2	·	·	11	·	·	·
O=C(c1cc(-c2ccc(Cl)cc2Cl)on1)N1CCN(C(=O)c2ccco2)CC1	98	-7	10	6	·	·
O=C(c1cc(-c2ccc(Cl)cc2Cl)on1)N1CCCC1	·	·	37*	·	55*	57*
Cc1ccc(N2CC(C(=O)Nc3c4c(nn3C(C)(C)C)CS(=O)(=O)C4)CC2=O)cc1 (configuration not stated)	·	·	0	·	·	·
CCCc1sc(N/N=C/c2ccccn2)nc1-c1ccc(F)cc1	93	-2	64*	13	-2	-11
COc1ccccc1NC(=O)C(=O)N/N=C(\C)CC(=O)Nc1ccccn1	96	-4	3	12	·	·
Cc1sc2nc3c4ccccc4c(NCc4ccco4)nn3c(=O)c2c1C	104	-62	79*	0	6	-17
COC(=O)c1ccc2nc(NC(=O)C3CCCCC3)sc2c1	107	-26	18*	-2	35*	-17
COc1ccccc1C(=O)NCCn1cc(SCC(=O)NCC2CCCO2)c2ccccc21 (configuration not stated)	·	·	1	·	·	·
Cc1nc(N/N=C/c2ccccn2)sc1C	25	80*	80*	89*	90*	86*
COc1cc(NC(=O)c2ccc(Cl)cc2)c(Cl)cc1NC(=O)c1cccnc1	·	·	45*	·	0	-9
COc1ccc(Cl)cc1C(=O)Nc1ccccc1N1CCCCC1	·	·	0	·	·	·
CC(C)OC(=O)CSc1nnc(-c2cccnc2)n1N	95	3	4	7	·	·
Nc1cccc(-c2cn3cc(C(F)(F)F)cc(Cl)c3n2)c1	108	-33	8	-4	·	·
CCOc1cc(C(=O)OCC(=O)c2cc(C)n(CC3CCCO3)c2C)ccc1OCC(=O)N1CCOCC1 (configuration not stated)	102	16	2	0	·	·
CN(C(=O)CSc1nnc(-c2ccccc2)o1)c1c(N)n(Cc2ccccc2)c(=O)[nH]c1=O	103	5	19*	4	-3	-1
COc1ccc(C(=O)CSc2ccccc2C(=O)O)cc1	92	-17	32*	20	32*	-7
COc1ccc(OC)c(NS(=O)(=O)c2c(C)nc3sccn3c2=O)c1	·	·	-3	·	·	·
O=C(CN1CCCCCC1)NN(Cc1ccccc1)c1ccccc1	·	·	-4	·	·	·
CCOC(=O)c1oc2ccc(S(=O)(=O)N3CCC(C)CC3)cc2c1C	93	2	21*	10	-2	-9
COC(=O)c1ccc(COc2ccc(C(C)(C)C)cc2)o1	·	·	29*	·	35*	-20
Cc1ccc(C#N)c(SCc2nnc(-c3ccc(Cl)cc3)o2)n1	72	-25	24*	34	75*	75*
COc1ccccc1NC(=O)Nc1ccc(Br)cn1	110	10	-5	-4	·	·
COC(=O)C1=C(CN2CCCc3ccccc32)NC(=O)NC1c1ccc(F)cc1 (configuration not stated)	26	60*	46*	91*	15	-10
SMILES	STAT3 activator	STAT1 blocker	HSP90 refold inh	STAT3 blocker	HSP90 inh confirm	FLuc counter
Cc1cccc(NC(=S)N/N=C/c2ccc(Cl)c([N+](=O)[O-])c2)c1	98	-2	1	9	·	·
CC(=O)Nc1ccc(C)c(NS(=O)(=O)c2cccc(C(F)(F)F)c2)c1	·	·	0	·	·	·
COC(=O)c1ccccc1NC(=O)CSc1nc(C)cc(C)n1	97	1	-4	9	·	·
O=C1C(Nc2ccccc2)=C/C(=N/S(=O)(=O)c2cccs2)c2ccccc21	136*	-3	37*	-41	94*	2
COc1cc(/C=N/NS(=O)(=O)c2ccc(C)cc2)ccc1OCc1cccc(C(=O)O)c1	61	72*	46*	47*	1	-10
O=C(NCCc1ccccc1)c1ccc2c(c1)OCCCO2	·	·	95*	·	95*	90*
COC(=O)c1ccc(N2CCN(C(=O)C3CC3)CC2)c([N+](=O)[O-])c1	·	·	-1	·	·	·
CCn1cnc2cc(NCc3nc4ccccc4n3Cc3ccccc3)ccc21	108	-47	48*	-5	47*	40*
O=C(Nc1ccc(Cl)cc1Cl)c1cc2ccccc2o1	·	·	-2	·	·	·
Cn1c(=O)c2ccccc2n(Cc2ccccc2Cl)c1=O	·	·	28*	·	1	1
CCC(C)c1ccc(OCc2ccc(C(=O)OC)o2)cc1 (configuration not stated)	·	·	26*	·	65*	-22
Oc1ccc(-c2cnc(-c3ccc(O)cc3)nc2)cc1	·	·	12	·	·	·
CCn1nnc2cc(C(=O)O)ccc21	·	·	-2	·	·	·
O=C(Cc1sc(Nc2ccccc2)nc1-c1ccccc1)NCc1ccccc1	108	-17	-1	-12	·	·
O=C(Oc1ccc(Cl)c2cccnc12)c1cccc([N+](=O)[O-])c1	111	-3	-3	-15	·	·
O=C(Nc1nc(-c2ccccc2)cs1)c1ccccc1F	·	·	2	·	·	·
CC1=C(C(=O)NCc2ccc3c(c2)OCO3)C2(CCC(C)CC2)OC1=O (configuration not stated)	106	-2	57*	-7	-7	-10
CC(=O)c1ccc(NC(=O)CS(=O)(=O)c2cn(CC(=O)N3CCOCC3)c3ccccc23)cc1	·	·	-1	·	·	·
C/C(=N\NC(=O)c1ccc(O)cc1)c1cccc(NC(=O)c2ccccc2C)c1	·	·	-1	·	·	·
